Screening results as filed in PubChem.
In the library only some 3% were active in any assay of this set; here they are far more common.
Cardio protect: protects H9c2 cardiomyocytes from peroxide injury | protection from H2O2 cell death, % at 20 µM | H2O2 injury protection, ATPLite, 2 h | 360,000 tested, 0.63% active;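 active = compounds giving at least 50% protection of heart cells from peroxide-induced death in the single-dose screen, raw or plate-pattern-corrected value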
Granule exo inh: lytic granule exocytosis inhibition | TALL-104 LAMP-1 surface exposure, flow cytometry; cells stimulated with thapsigargin and PMA | inhibition, % at 10 µM | 360,000 tested, 0.66% active;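 active = inhibition above about 55%, limit read from the data; inconclusive = no clear call, values can overlap the other calls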
Pemphigus Ab inh: inhibitors of pemphigus antibody binding to human desmoglein-3; AID 588358; 310,000 tested, 0.48% active; binding (percent of control), % at 10 µM; DSG3-coupled beads, scFv-anti-DSG3-GFP binding, flow cytometry; active compounds read low; P32926;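 active = binding more than 3 SD below its plate's average and above zero; inconclusive = below that plate limit but binding exactly zero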;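 note: hits lower antibody fragment binding to DSG3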
SENP1 inh: SENP1 (human) catalytic domain inhibition; Q9P0U3; 360,000 tested, 0.21% active; AID 624204; inhibition, % at 10 µM; recombinant SENP1 catalytic domain, CyPet-SUMO1-YPet FRET cleavage;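 active = inhibition at least 30% at 10 µM, raw YFP signal under a set limit, fluorescence ratio 0.5 to 1.5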
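Controls: no-enzyme wells low, DMSO-plus-enzyme wells high control. Test system: human recombinant His6-tagged SENP1 catalytic domain enzyme. Reagent: SFCypet-SUMO1-SFYpet FRET protein substrate, 25 nM final. Doses: one dose per compound, 10 µM, 0.5% DMSO. Detection: FRET, CFP and YFP emission. Timing: 50 min reaction at room temperature.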
Myeloid diff 2: promotes myeloid progenitor differentiation | ER-HoxA9 myeloid progenitors, lysozyme-GFP differentiation, flow cytometry | AID 624256 | 360,000 tested, 1% active | calls only at 10 µM;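 active = normalized GFP-positive differentiation at or above the plate's own cutoff, the solvent-only control mean plus 3 SD; inconclusive = no clear call, values can overlap the other calls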;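 note: cells exposed to compound for four days before flow analysis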
HNF4A DNA FP: change in binding of human HNF4 alpha to DNA; HNF4a-FITC DNA binding, fluorescence polarization, 1 h; activity change, % at 10 µM; 360,000 tested, 0.3% active; AID 1224865; in the data active = activity change above about 30%, passing the limit was not always enough
Target sequence (P41235 whole entry, looked up): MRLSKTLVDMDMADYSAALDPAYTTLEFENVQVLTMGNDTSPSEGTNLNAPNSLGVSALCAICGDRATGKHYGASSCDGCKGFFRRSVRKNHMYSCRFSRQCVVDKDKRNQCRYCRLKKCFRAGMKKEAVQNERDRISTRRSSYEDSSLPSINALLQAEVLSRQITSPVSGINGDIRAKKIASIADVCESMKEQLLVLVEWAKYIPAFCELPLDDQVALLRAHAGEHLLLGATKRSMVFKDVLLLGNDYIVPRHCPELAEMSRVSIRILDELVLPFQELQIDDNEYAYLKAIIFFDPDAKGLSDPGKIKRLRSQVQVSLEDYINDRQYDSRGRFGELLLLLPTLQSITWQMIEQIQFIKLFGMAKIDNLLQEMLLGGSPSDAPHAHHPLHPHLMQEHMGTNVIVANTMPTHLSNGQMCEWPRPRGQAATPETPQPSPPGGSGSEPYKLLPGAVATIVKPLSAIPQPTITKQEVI
Exocytosis CP01: blocks lytic granule exocytosis; shares compounds with Granule exo inh; TALL-104 cells, LAMP-1 externalization, flow cytometry; stimulated with PMA plus thapsigargin; inhibition, % at 10 µM; 1,500 tested, 11% active; AID 651954; in the data active = inhibition above about 60%
Large screens that a line does not name were inactive (follow-up assays come after a bar, where shown).

Cc1ccc[n+](CC(=O)c2ccc(Br)cc2)c1	none
Cc1ccn2c(-c3n[nH]c(=S)n3C)c(C)nc2c1	none
COc1ccc(NC(=O)c2c(N)no[n+]2[O-])cc1	none
Cc1cc2oc(=O)cc(CNc3ccccc3F)c2cc1O	none
Cc1ccc(S(=O)(=O)N(C)c2ccc(OC(=O)CN3C(=O)NC4(CCCC4)C3=O)cc2)cc1C	none
CCOC(=O)C(Oc1ccc2c(-c3ccc(OC)cc3)cc(=O)oc2c1C)c1ccccc1 (centres undefined)	none
CCc1nc2c(OCC(=O)C(C)(C)C)cccn2c1N(C)C(=O)c1ccco1	none (no result: Pemphigus Ab inh)
O=C(NCC1CCCO1)c1cc(S(=O)(=O)Nc2ccc(Br)cc2)ccc1Cl (centres undefined)	Granule exo inh 82.9 | Exocytosis CP01 inactive
Cc1cc(Br)cn2c(Cc3ccsc3)c(-c3ccco3)nc12	Granule exo inh 60 (no result: Pemphigus Ab inh) | Exocytosis CP01 inactive
COC(=O)c1ccc(Cn2nnc3c(=O)[nH]c(C4CCCN(S(=O)(=O)c5ccccc5Cl)C4)nc32)cc1 (centres undefined)	Granule exo inh 57.3 | Exocytosis CP01 inactive
CN(Cc1ccccc1)C(=O)c1ccc(NC(=O)Cc2cccc(NC(=O)C3CCN(C(=O)C4CC4)CC3)c2)cc1	none
CC[C@@H]1C(=O)[C@H](Cc2ccccc2)[C@H]2CCCC(=O)N3CC[C@@H]1[C@@H]23	Granule exo inh 63 | Exocytosis CP01 inactive
CCC1(CC)NC(=O)N(CC(=O)OC(C)C(=O)Nc2ccc(S(N)(=O)=O)cc2)C1=O (centres undefined)	none
C[C@@H]1[C@@H](Sc2ccccc2)CC(=O)O[C@@H]1c1ccc(-c2ccccc2)cc1	Myeloid diff 2 inconclusive
Cc1ccc(NC2=NCCCCC2)cc1	none (no result: Pemphigus Ab inh)
Cc1ccc(CNC(=O)C2CCCN(S(=O)(=O)c3ccc(F)cc3)C2)cc1 (centres undefined)	none
CCC(C)(O)C(=O)N[C@H]1CCCN1C(=O)/C=C/c1ccccc1 (some centres undefined)	Granule exo inh 59.0 | Exocytosis CP01 inactive
CCCCCc1c(-c2cccc(F)c2)ncn1CCc1ccccc1OC	Granule exo inh 55.5 (no result: Cardio protect, Pemphigus Ab inh) | Exocytosis CP01 67.7
COc1cccc(C2Nc3ccccc3NC3=C2C(=O)CC(C)(C)C3)c1 (centres undefined)	none
CN(C)CCCN(C(=O)c1ccc(C(=O)c2ccccc2)cc1)c1nc2ccc(F)cc2s1	Granule exo inh 58.6 | Exocytosis CP01 inactive
CCC(=O)N1CCc2cc(Br)cc(S(=O)(=O)N(C)c3ccc(OC)cc3)c21	Granule exo inh 73.6 (no result: Pemphigus Ab inh) | Exocytosis CP01 inactive
Cc1nc(-c2ccc(Cl)cc2)sc1C1(C)CC(c2ccccc2)=NO1 (centres undefined)	Granule exo inh 83.2 | Exocytosis CP01 inactive
CCc1c(C)c(C#N)c2nc3ccccc3n2c1Nc1c(C)n(C)n(-c2ccccc2)c1=O	Granule exo inh 64 | Exocytosis CP01 inactive
COC(=O)c1ccc(NCc2c(O)ccc(O)c2Br)cc1Cl	Granule exo inh 98.4 | Exocytosis CP01 79.7
CCOc1ccccc1N(C(=O)c1ccco1)C(C(=O)NC1CCCC1)c1cccs1 (centres undefined)	Granule exo inh 59.8 (no result: Pemphigus Ab inh) | Exocytosis CP01 inactive
COC(=O)C1=C(C)N(Cc2ccco2)C(=O)N[C@@H]1c1ccc(Br)cc1	Granule exo inh 55.7 | Exocytosis CP01 inactive
CC(C)OP(=O)(OC(C)C)C(Nc1ccccc1)c1ccc2c(c1)OCO2 (centres undefined)	none
OC(c1ccccc1)C(NCCNCc1ccccc1)c1ccccc1 (centres undefined)	none
CN(Cc1ccccc1)c1ncnc2sccc12	Granule exo inh 57 | Exocytosis CP01 inactive
CCn1c2ccccc2c2cc(NC(=O)CSc3nccc(=O)[nH]3)ccc21	none (no result: Pemphigus Ab inh)
O=[N+]([O-])c1cc(C(F)(F)F)ccc1NCCCN1CCOCC1	none (no result: Myeloid diff 2)
CCCCN1C(=O)C(CC(=O)NCCN2CCOCC2)CC(C(=O)N2CCCCCC2)=C1C (centres undefined)	none (no result: Cardio protect, Pemphigus Ab inh)
COc1ccc(NC2CCCN(C(=O)CSc3ccncc3)C2)cc1 (centres undefined)	none
CCn1c2ccccc2c2cc(NC(=O)c3ccc(=O)oc3)ccc21	Granule exo inh 78 | Exocytosis CP01 inactive
COCCNC(=S)N(CCc1c(C)[nH]c2ccc(F)cc12)Cc1ccc(C)cc1	Granule exo inh 77.1 | Exocytosis CP01 inactive
COc1ccc2nc3cc(Cl)ccc3c(Nc3ccc(O)c(CN4CCN(C)CC4)c3)c2c1	Granule exo inh 66.1 (no result: Myeloid diff 2) | Exocytosis CP01 75.0
Cc1coc2c(C)c3oc(=O)c(CCC(=O)N[C@@H](C)C(=O)N[C@@H](Cc4ccccc4)C(=O)O)c(C)c3cc12	none
CC(=O)Nc1ccc(NCc2ccc(C)s2)cc1	none
O=C(CNS(=O)(=O)c1ccc(Br)cc1)NCc1ccncc1	none (no result: Pemphigus Ab inh)
CC(C)=CCC/C(C)=C/CNC(=O)C[C@H]1C[C@H](C(=O)N2CCOCC2)[C@@]2(C)c3[nH]c4ccc(Cl)cc4c3CCN2C1=O	Granule exo inh 69.8 | Exocytosis CP01 inactive
Cn1cc(S(=O)(=O)N2CCc3ccccc32)cc1C(=O)NC(C)(C)C	none
CCc1ccc(CNC(=O)C2CCCN(c3nnc(C)c4c(C)n(-c5ccccc5)nc34)C2)cc1 (centres undefined)	Granule exo inh 57.7 (no result: Pemphigus Ab inh) | Exocytosis CP01 87.2
CCCOC(=O)CSc1nc(N)c(C#N)c(-c2ccco2)c1C#N	none (no result: Pemphigus Ab inh)
CNCc1ccccc1Sc1cc(O)ccc1O	Granule exo inh 73.4 | Exocytosis CP01 inactive
C[n+]1c(-c2ccccc2)sc([S-])c1-c1ccccc1	none
CCOC(=O)N1CCN(CC(O)COc2c(C)cc(C)cc2C)CC1 (centres undefined)	Granule exo inh 62.3 | Exocytosis CP01 inactive
COc1cccc(-c2nc(N3CCCCC3)c3ccccc3n2)c1O	Granule exo inh 76.6 | Exocytosis CP01 inactive
CCOC(=O)CSc1nc2sc(C(=O)O)c(C)c2c(=O)[nH]1	none
COc1ccc(COc2ccc3c(C)cc(=O)oc3c2)cc1	Granule exo inh 75.0 | Exocytosis CP01 inactive
CC1=C([N+](=O)[O-])C(c2ccccc2)NC(=O)N1 (centres undefined)	none
COc1cc2c(cc1OC)CN(c1ccc([N+](=O)[O-])cc1C#N)CC2	Granule exo inh 77.4 | Exocytosis CP01 inactive
CCOc1cc(/C=N/NC(N)=O)cc(Br)c1OCC(=O)Nc1ccccc1C	none
